Measurements from different studies.
Lines come from different studies, so protocols differ.
Target: Atypical kinase COQ8A, mitochondrial (COQ8A, Homo sapiens, UniProt Q8NI60)

SMILES	test	setting	remaining binding
Cc1cc(NC(=O)c2cccc(S(F)(F)(F)(F)F)c2)cc(-n2ccn3nc(-c4cccnc4)cc23)c1	cell-free assay, competition with immobilised ligand	1 µM	82.8%
C[C@H]1CCN(c2nccc(-c3cnn4ncccc34)n2)C1	binding	1 µM	100%
NS(=O)(=O)c1cc(NC(=O)C2(c3ccccc3Cl)CC2)ccc1Oc1cccc(Cl)c1	cell-free assay, competition with immobilised ligand	1 µM	100%
c1cncc(-c2cccc(Nc3nccc(NC4CCCCC4)n3)c2)c1	binding, competition with immobilised ligand	10 µM	81%
O=C(c1ccc(Nc2ncc(Cl)c(-c3cc4ccccc4s3)n2)cc1)N1CCC(N2CCCC2)CC1	binding, competition with immobilised ligand	1 µM	78%
C[C@H](c1ccnc(Nc2nc3ccc(-c4cc(N(C)C)ncn4)cc3[nH]2)c1)N1CCN(C(=O)CC(F)(F)F)CC1	cell-free assay, competition with immobilised ligand	0.1 µM	100%
CN(C)c1nccc(-c2cnn3ncccc23)n1	binding	1 µM	88%
O=C(NCCCN1CCOCC1)c1ccc(Nc2nccc(-c3cc4ccccc4s3)n2)cc1	binding, competition with immobilised ligand	1 µM	90%
COc1ncc2cc3ccccc3nc2c1C#N	cell-free assay, competition with immobilised ligand	5 µM	96%
F[C@@H]1CCN(c2nccc(-c3cnn4ncccc34)n2)C1	binding	1 µM	100%
O=C(c1ccc(Nc2ncc(Cl)c(-c3ccc(Cl)s3)n2)cc1)N1CCC(N2CCCC2)CC1	binding, competition with immobilised ligand	1 µM	100%
C[C@@H](c1ccc(-n2cnc3c(N)ncnc32)cc1)N1CCc2nn(C)c(Cc3ccccc3)c2C1=O	binding, competition with immobilised ligand	0.1 µM	84%
O=C(NCC1CCOCC1)c1n[nH]cc1NC(=O)c1c(F)cccc1F	binding, competition with immobilised ligand	1 µM	86%
CC(=O)C1=C(C)N(c2cccc(C(F)(F)F)c2)C(=O)N[C@@H]1c1ccc(C#N)nc1	cell-free assay, competition with immobilised ligand	1 µM	100%
N[C@H]1CCN(c2nccc(-c3cnn4ncccc34)n2)C1	binding	1 µM	79%
CNCc1ccccc1-c1csc([C@H](C)Nc2nc(C)nc3cc(OC)c(OC)cc23)c1	cell-free assay, competition with immobilised ligand	1 µM	91%
Nc1ncc2c(n1)-c1c([nH]c3ccc(C#CC4CC4)cc13)CCCC2	binding, competition with immobilised ligand	1 µM	96%
COc1cnc(Nc2cccc(S(N)(=O)=O)c2)nc1N1CCN(c2ccccc2)C(=O)C1	binding, competition with immobilised ligand	1 µM	100%
O=c1nc(-c2ccccn2)sc2ccccc12	cell-free assay, competition with immobilised ligand	1 µM	88%
CN(C)c1ncc(F)c(-c2cnn3ncccc23)n1	binding	1 µM	96%
CCN1CCN(Cc2ccc(C(=O)Nc3ccc(C)c(Oc4ccc5c(c4)CC(=O)N5)c3)cc2C(F)(F)F)CC1	binding, competition with immobilised ligand	1 µM	92%
C[C@@H]1CN(c2ccc3ncc(-c4ccc5[nH]nc(C6CC6)c5c4)n3n2)C[C@H](C)O1	binding, competition with immobilised ligand	50 nM	94%
CN(C)c1nccc(-c2cnc3ncccn23)n1	binding	1 µM	100%
Cn1nc(C(F)(F)F)cc1-c1cnc(N2CCc3cc(S(=O)(=O)Nc4c(F)cc(Cl)cc4F)cc(N4CCCC4=O)c32)nc1	cell-free assay, competition with immobilised ligand	1 µM	100%
